Experimental data taken from ChEMBL document CHEMBL1130160 (J Med Chem, 1997).
pIC50: −log10 of the molar value.

Experiments:
Rattus norvegicus [1] = experiment: Percent decrease in serum cholesterol relative to OVX control at 0.1 mg/kg in rat was determined (in vivo); format: functional
Outline: (§1)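 OVX Sprague–Dawley rats (75 days old), 5–6 per group, dosed once daily by oral gavage for 4 consecutive days, starting 14 days after ovariectomy. Vehicle was 20% β-hydroxycyclodextrin at 1 mL/kg, or 1.5% carboxymethylcellulose in some cases. Rats were fasted after the last dose and bled by cardiac puncture next morning.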

Rattus norvegicus [2] = experiment: Percent decrease in serum cholesterol relative to OVX control at 10 mg/kg in rat was determined (in vivo); format: functional; outline: as §1
Rattus norvegicus [3] = experiment: Percent decrease in serum cholesterol relative to OVX control at 1 mg/kg in rat; format: functional; outline: as §1
Rattus norvegicus [4] = experiment: Dose required to reduce serum cholesterol by 50% relative to OVX controls was determined (in vivo); format: functional; outline: as §1
Rattus norvegicus [5] = experiment: Minimum effective dose at which significant increase in uterine eosinophil peroxidase (EPO) activity in rat was determined (in vivo); format: functional; conditions: read-out: MED
Rattus norvegicus [6] = experiment: Minimum effective dose at which significant increase in uterine weight/body weight in rat was determined (in vivo); format: functional; conditions: read-out: MED
Outline: (§2)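 In 75-day OVX Sprague–Dawley rats dosed orally for 4 days, beginning 2 weeks post-ovariectomy with 5–6 rats per group, whole uteri were weighed the morning after fasting. MED is the lowest dose giving a significant (p≤0.05) rise in uterine weight/body weight, expressed as % increase over OVX controls ±SE.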

Estrogen receptor = Estrogen receptor (Homo sapiens, UniProt Q92731+P03372); conditions: mcf7
Rattus norvegicus [7] = experiment: Minimum effective dose at which significant increase in uterine weight/body weight in rat was determined (in vivo); expressed as % increase relative to ovariectomized (OVX) controls; format: functional; outline: as §2
Rattus norvegicus [8] = experiment: Percent decrease in serum cholesterol relative to OVX control at 1.0 mg/kg in rats; format: functional; outline: as §1

IC50 (Estrogen receptor) [nM]	pIC50 (Estrogen receptor)	Structure (SMILES)	Decrease (Rattus norvegicus [1]) [%]	Decrease (Rattus norvegicus [2]) [%]	Decrease (Rattus norvegicus [3]) [%]	ED50 (Rattus norvegicus [4]) [mg/kg]	minimal effective dose (Rattus norvegicus [5]) [mg/kg]	minimal effective dose (Rattus norvegicus [6]) [mg/kg]	Increase (Rattus norvegicus [7]) [%]	Decrease (Rattus norvegicus [8]) [%]
2.5		O=C(c1ccc(OCCN2CCCCC2)cc1)c1c(-c2cccc(F)c2)sc2cc(O)ccc12			62	1	> 10	0.1		
2.5		Cl.O=C(c1ccc(OCCN2CCCCC2)cc1)c1c(-c2ccccc2)sc2cc(O)ccc12	55.6	66	53.4	< 0.1	> 10	0.1	38.7	
3		O=C(c1ccc(OCCN2CCCCC2)cc1)c1c(-c2ccc(O)cc2)sc2cc(O)c(F)cc12	4.6	31.6	4.1	> 10	> 10	> 10		
2		COc1cc(O)ccc1-c1sc2cc(O)ccc2c1C(=O)c1ccc(OCCN2CCCCC2)cc1			79	< 0.1	1	0.1		
1		Cc1cc(-c2sc3cc(O)ccc3c2C(=O)c2ccc(OCCN3CCCCC3)cc2)ccc1O	28.4		73.9	1	> 10	> 10		
2.3		Cl.O=C(c1ccc(OCCN2CCCCC2)cc1)c1c(-c2ccc(F)cc2)sc2cc(O)ccc12	20.6	71.9	46	1.4	> 10	1	50.2	
> 1000		COc1ccc2c(C(=O)c3ccc(OCCN4CCCCC4)cc3)c(-c3ccccc3)sc2c1								
300		Cl.O=C(c1ccc(OCCN2CCCCC2)cc1)c1c(-c2ccccc2)sc2ccccc12	59.4	45.6	72.6	< 0.1	> 10	0.1	59.2	
190		O=C(c1ccc(OCCN2CCCCC2)cc1)c1c(-c2ccc(O)cc2)sc2cccc(O)c12	29.6	31.8	18	> 10	> 10	> 10		
250		COc1ccc2c(C(=O)c3ccc(OCCN4CCCCC4)cc3)c(-c3ccc(O)cc3)sc2c1	54.8	50	64.5	< 0.1	> 10	1	33.5	
600		COc1ccc2c(C(=O)c3ccc(OCCN4CCCCC4)cc3)c(-c3ccc(CO)cc3)sc2c1								
300		COc1ccc(-c2sc3cc(OC)ccc3c2C(=O)c2ccc(OCCN3CCCCC3)cc2)cc1.Cl	62.2	68.5	78	< 0.1	> 10	0.1	57.3	
100		O=C(c1ccc(OCCN2CCCCC2)cc1)c1c(-c2ccc(O)cc2)sc2ccc(O)cc12	10.4	22.6	3.7		> 10	> 10		
350		COc1ccc(-c2sc3c(OC)c(OC)c(OC)cc3c2C(=O)c2ccc(OCCN3CCCCC3)cc2)cc1.Cl								
1000		Cl.O=C(c1ccc(OCCN2CCCCC2)cc1)c1c(-c2ccc(O)cc2)sc2cc(Cl)ccc12	-5.1	37.6	-6.8	> 10	> 10	10	49.6	
0.7		Cc1ccccc1-c1sc2cc(O)ccc2c1C(=O)c1ccc(OCCN2CCCCC2)cc1				> 10	> 10	10		
1		Cl.O=C(c1ccc(OCCN2CCCCC2)cc1)c1c(-c2ccc(Cl)cc2)sc2cc(O)ccc12	32.3	65	69.9	0.3	> 10	0.1	56.5	
50		Cc1ccc(-c2sc3cc(O)ccc3c2C(=O)c2ccc(OCCN3CCCCC3)cc2)cc1.Cl	12.2	69.1	26.5	2.9	> 10	1	34.6	
300		O=C(c1ccc(OCCN2CCCCC2)cc1)c1c(-c2ccc(O)cc2)sc2c(O)cccc12	-6.1	-3.4	-11.7		> 10	10	43.5	
1000		COc1ccc(-c2sc3cc(O)ccc3c2C(=O)c2ccc(OCCN3CCCCC3)cc2)cc1	65.2	72.6	75.6	< 0.1	> 10	> 10		
400		O=C(c1ccc(OCCN2CCCCC2)cc1)c1c(-c2ccc(O)cc2)sc2cc(O)c(O)cc12								
	6.00	NC(=O)c1ccc2c(C(=O)c3ccc(OCCN4CCCCC4)cc3)c(-c3ccc(O)cc3)sc2c1					> 10	10	30.7	-14.9
2.3		O=C(c1ccc(OCCN2CCCCC2)cc1)c1c(-c2ccc(O)c(Cl)c2)sc2cc(O)ccc12			52.7	1.2	> 10	10	30.3	
500		O=C(c1ccc(OCCN2CCCCC2)cc1)c1c(-c2ccc([N+](=O)[O-])cc2)sc2cc(O)ccc12								

Continued, molecule first:

Structure (SMILES)	IC50 (Estrogen receptor) [nM]	pIC50 (Estrogen receptor)	Decrease (Rattus norvegicus [1]) [%]	Decrease (Rattus norvegicus [2]) [%]	Decrease (Rattus norvegicus [3]) [%]	ED50 (Rattus norvegicus [4]) [mg/kg]	minimal effective dose (Rattus norvegicus [5]) [mg/kg]	minimal effective dose (Rattus norvegicus [6]) [mg/kg]	Increase (Rattus norvegicus [7]) [%]	Decrease (Rattus norvegicus [8]) [%]
Cc1cc2c(C(=O)c3ccc(OCCN4CCCCC4)cc3)c(-c3ccc(O)cc3)sc2cc1O			-4.3	43.7	42.2	5.4	> 10	> 10		
COc1ccc2c(C(=O)c3ccc(OCCN4CCCCC4)cc3)c(-c3ccc4c(c3)OCO4)sc2c1	500									
O=C(c1ccc(OCCN2CCCCC2)cc1)c1c(-c2ccc3ccccc3c2)sc2cc(O)ccc12	80					0.2	0.1	0.1		
O=C(c1ccc(OCCN2CCCCC2)cc1)c1c(-c2ccccc2O)sc2cc(O)ccc12	10		7.8			> 10	> 10	> 10		
O=C(c1ccc(OCCN2CCCCC2)cc1)c1c(-c2ccc(O)cc2)sc2cc(O)c3ccccc3c12	500									
COc1ccc(-c2sc3ccccc3c2C(=O)c2ccc(OCCN3CCCCC3)cc2)cc1.O=C(O)CC(O)(CC(=O)O)C(=O)O	100									
Cc1c(O)cc(C)c2c(C(=O)c3ccc(OCCN4CCCCC4)cc3)c(-c3ccc(O)cc3)sc12	100									
NC(=O)c1ccc(-c2sc3cc(O)ccc3c2C(=O)c2ccc(OCCN3CCCCC3)cc2)cc1			-3.2	10	-21.3		> 10	> 10		
O=C(c1ccc(OCCN2CCCCC2)cc1)c1c(-c2cccs2)sc2cc(O)ccc12	20					11	> 10	1		-0.9
Cc1cc(O)ccc1-c1sc2cc(O)ccc2c1C(=O)c1ccc(OCCN2CCCCC2)cc1	2					0.4	> 10	0.1		
C#Cc1ccc2c(C(=O)c3ccc(OCCN4CCCCC4)cc3)c(-c3ccc(O)cc3)sc2c1			39.4	65.8	58.7	0.5	> 10	1	27.8	
C#Cc1ccc(-c2sc3cc(O)ccc3c2C(=O)c2ccc(OCCN3CCCCC3)cc2)cc1			9.1	35.8	32.7	> 10	> 10	> 10		
O=C(c1ccc(OCCN2CCCCC2)cc1)c1c(-c2ccc(O)cc2)sc2cc(O)cc(O)c12	350									
CC/C(=C(\c1ccccc1)c1ccc(OCCN(C)C)cc1)c1ccccc1 [TAMOXIFEN]			39.2	67	71.1	0.2	0.1	0.1	62.4	
O=C(O)c1ccc(-c2sc3cc(O)ccc3c2C(=O)c2ccc(OCCN3CCCCC3)cc2)cc1			3.1	24.6	-8.8		> 10	> 10		
Cc1cc2c(C(=O)c3ccc(OCCN4CCCCC4)cc3)c(-c3ccc(O)cc3)sc2c(C)c1O	500									
